In ChEMBL document CHEMBL3351516, “Efficient synthesis of eudistomin U and evaluation of its cytotoxicity” (Bioorg Med Chem Lett, 2014):
Converted amounts (≈) assume the structure as drawn.

How the values were obtained:
Streptococcus pyogenes = experiment: Antibacterial activity against Streptococcus pyogenes measured after overnight incubation by spectrophotometry; type: functional, organism-based
Method in brief: (§1)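 Bacteria were grown overnight at 37 °C in Luria broth, subcultured to OD 0.1 and grown 2 h more. Culture was added to cuvettes holding 0.1–300 µM test agent (0.3% DMSO). Controls were DMSO and streptomycin: 0.500 µg/mL for P. aeruginosa, 0.0625 µg/mL for the others. Shaken at 37 °C with OD read every 2.5 h in duplicate to about 7.5 h. IC50 from sigmoidal fit, mean of three trials.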

[1] = tested on: Mycolicibacterium smegmatis; experiment: Antibacterial activity against Mycobacterium smegmatis measured every 2.5 hrs by spectrophotometry; type: functional, organism-based
Method in brief: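 M. smegmatis MC²155 was grown 48 h at 37 °C with shaking in 7H9 complete medium with Tween, diluted 1:1000 and grown overnight. It was then subcultured to OD 0.1 and grown 2 h. Exposed to 0.1–300 µM (0.3% DMSO), with DMSO and streptomycin 0.250 µg/mL controls. Shaken at 37 °C, OD read every 2.5 h in duplicate to about 7.5 h. Sigmoidal-fit IC50, mean of three trials.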

[2] = Cytotoxicity against human WM266.4 cells after 24 hrs by MTT assay; type: functional, cell-based; conditions: WM 266-4, 24 h
Method in brief: (§2)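 Cells were grown 72 h in DMEM/F12 with penicillin, streptomycin and L-glutamate, trypsinized and counted. Plated at 10,000 cells/well in IMDM, held 24 h at 37 °C, 5% CO₂, then treated 24 h with 0.1–300 µM (0.1% DMSO); DMSO control row. MTT (5 mg/mL in PBS, 20 µL/well) for 2 h, dissolved in DMSO, A490. Sigmoidal-fit IC50 from percent survival.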

Staphylococcus aureus = experiment: Antibacterial activity against Staphylococcus aureus measured after overnight incubation by spectrophotometry; type: functional, organism-based; method in brief: as §1
[3] = Cytotoxicity against human C19 cells after 24 hrs by MTT assay; type: functional, cell-based; conditions: C19, 24 h
Method in brief: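 Thawed C-19 leukemia cells were grown 48 h in IMDM with penicillin, streptomycin and L-glutamate at 37 °C, 5% CO₂. Plated at 10,000 cells/well in IMDM, held 24 h, then treated 24 h with 0.1–300 µM (0.1% DMSO); DMSO control row. MTT (5 mg/mL in PBS, 20 µL/well) for 2 h, dissolved in DMSO, A490. IC50 from sigmoidal fit of percent survival.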

Candida albicans = experiment: Antibacterial activity against Candida albicans measured every 2.5 hrs by spectrophotometry; type: functional, organism-based
Method in brief: (§3)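 Yeasts were grown overnight at 30 °C: S. cerevisiae in synthetic dextrose medium, C. albicans wild-type diploid in WYPD with glucose. Subcultured to OD 0.1 and grown 2 h. Exposed to 0.1–300 µM (0.3% DMSO), with DMSO and caspofungin 1 µg/mL controls. Shaken at 30 °C, OD read every 2.5 h in duplicate to about 7.5 h. Sigmoidal-fit IC50, mean of three trials.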

Saccharomyces cerevisiae = experiment: Antibacterial activity against Saccharomyces cerevisiae measured every 2.5 hrs by spectrophotometry; type: functional, organism-based; method in brief: as §3
P388 = experiment: Growth inhibition of mouse P388 cells at 10 uM; type: functional; conditions: read-out: GI
Escherichia coli = experiment: Antibacterial activity against Escherichia coli measured after overnight incubation by spectrophotometry; type: functional, organism-based; method in brief: as §1
Pseudomonas aeruginosa = experiment: Antibacterial activity against Pseudomonas aeruginosa measured after overnight incubation by spectrophotometry; type: functional, organism-based; method in brief: as §1
[4] = Cytotoxicity against human Caov3 cells after 24 hrs by MTT assay; type: functional, cell-based; conditions: Caov-3, 24 h; method in brief: as §2

IC50 (Streptococcus pyogenes): 3.4 µg/mL (≈ 12 µM)
IC50 [1]: 3.6 µg/mL (≈ 12.7 µM)
IC50 (Staphylococcus aureus): 6.4 µg/mL (≈ 22.6 µM)
IC50 (Candida albicans): > 30 µg/mL
IC50 (Saccharomyces cerevisiae): > 300 µg/mL
IC50 (Escherichia coli): 12.3 µg/mL (≈ 43.4 µM)
IC50 (Pseudomonas aeruginosa): 27.7 µg/mL (≈ 97.8 µM)
SMILES: c1ccc2c(-c3nccc4c3[nH]c3ccccc34)c[nH]c2c1
IC50 [2]: 27.5 µg/mL (≈ 97.1 µM)
IC50 [3]: 15.6 µg/mL (≈ 55.1 µM)
inhibition of growth at 10 µM (P388): 38%
IC50 [4]: 24.9 µg/mL (≈ 87.9 µM)
